Screening data from PubChem BioAssay.
PG9 Ab binder: binds the HIV-1 gp120 antibody PG9 | TR-FRET gp120-PG9 antibody binding | inhibition, % at 6.7 µM | 360,000 compounds, 0.43% hits | AID 624416; in the data active means inhibition above about 8.5%
NR2E3 ag-1: agonists of human NR2E3 nuclear receptor; Q9Y5X4; CHO-S Gal4-NCOR/VP16-NR2E3 two-hybrid, luciferase; inhibition of corepressor binding, % at 3.98 µM; 360,000 compounds, 0.35% hits; AID 602229;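 active means inhibition above the mean of all tested compounds plus 3 SD, cut at about 70% in these data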;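 further: 0% = DMSO with NR2E3 transfected cells and 100% = cells lacking NR2E3 construct; higher means lower luciferase signal from less NR2E3 corepressor binding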
Target sequence (Q9Y5X4 whole entry, looked up, the tested form may be a part): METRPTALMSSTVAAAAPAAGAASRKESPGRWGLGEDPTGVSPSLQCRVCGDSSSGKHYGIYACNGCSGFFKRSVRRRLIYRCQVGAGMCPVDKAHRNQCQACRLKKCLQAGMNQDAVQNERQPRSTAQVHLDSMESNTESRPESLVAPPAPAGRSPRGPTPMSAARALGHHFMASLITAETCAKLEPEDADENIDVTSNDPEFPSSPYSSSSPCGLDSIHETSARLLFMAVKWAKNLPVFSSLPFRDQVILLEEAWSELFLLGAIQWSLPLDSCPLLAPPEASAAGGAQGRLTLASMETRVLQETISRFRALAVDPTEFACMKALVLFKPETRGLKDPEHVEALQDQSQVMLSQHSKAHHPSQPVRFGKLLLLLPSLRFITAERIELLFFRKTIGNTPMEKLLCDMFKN
MC4R ag barr: activates human MC4R beta-arrestin recruitment; 360,000 compounds, 0.98% hits; U2OS MC4R beta-arrestin complementation, luminescence; percent of melanotan II response, DMSO zero; activation, % at 8.9 µM; P32245;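 active means activation above a per-plate cutoff, the mean activation of sample wells on that plate plus 3 SD, cut at about 8% in these data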
Target sequence (P32245 whole entry, looked up): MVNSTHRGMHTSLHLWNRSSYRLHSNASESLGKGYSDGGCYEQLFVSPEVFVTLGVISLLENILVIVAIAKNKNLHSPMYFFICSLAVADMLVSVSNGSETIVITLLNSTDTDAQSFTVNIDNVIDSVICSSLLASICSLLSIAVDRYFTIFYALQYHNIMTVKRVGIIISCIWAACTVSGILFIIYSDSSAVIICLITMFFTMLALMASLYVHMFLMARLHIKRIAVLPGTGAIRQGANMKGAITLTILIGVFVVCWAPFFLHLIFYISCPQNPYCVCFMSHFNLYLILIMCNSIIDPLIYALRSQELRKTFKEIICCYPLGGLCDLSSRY
NR1D1 modulator: modulators of human Rev-erb alpha DNA binding | activity, % at 10 µM | 370,000 compounds, 0.79% hits | P20393 | Rev-erbα–FITC-DNA binding, fluorescence polarization, 90 min | AID 1259318;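 active means activity above about 14%, limit read from the data; passing the limit was not always enough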;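 further: 0% = DMSO wells with 35 nM protein and 100% = DMSO wells with 750 nM protein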
NR2E3 ag-2: activates human photoreceptor nuclear receptor NR2E3; Q9Y5X4; GST-NR2E3/biotin-RetCOR TR-FRET, 1536-well; inhibition of corepressor binding, % at 4.78 µM; 320,000 compounds, 0.12% hits; AID 2300;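 active means percent inhibition above the cutoff of mean plus 3 SD of all tested compounds, set per screening campaign, cut at about 20% in these data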;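 further: 0% = DMSO wells and 100% = biotin wells as full block of FRET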
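Format: 1536-well format; test system: GST-NR2E3 and biotin-RetCOR proteins; read-out basis: percent inhibition of TR-FRET ratio; timing: 5 h incubation at 4 °C; detection: time-resolved FRET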
MC4R antag cAMP: blocks human MC4R cAMP signaling; P32245; inhibition, % at 6.5 µM; AID 540295; MC4R-expressing cells, MTII-stimulated cAMP, LANCE TR-FRET; 360,000 compounds, 0.48% hits;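 active means inhibition above its plate's cutoff, the mean of tested wells on that plate plus 3 SD, cut at about 29% in these data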;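 further: 0% = Melanotan II alone and 100% = Melanotan II plus saturating MCL0020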
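Assay system: human MC4R-expressing U2OS cells; reagent: Melanotan II stimulation of cells; dosing: 6.5 µM single dose; timing: compound 30 min, challenge 1 h, detection 1 h; signal: TR-FRET cAMP assay; replicates: one well per compound, no replicates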
NR1D1 mod conf: Rev-erb alpha (human) modulation, hit confirmation; Rev-erb alpha FITC-DNA binding, fluorescence polarization, 90 min; 3,000 compounds, 61% hits; activation, % at 25 µM; AID 1259319; shares compounds with NR1D1 modulator;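 active means activation at or above a set limit, or at least 3 SD above the negative control mean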;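 further: 0% = 35 nM protein with DMSO and 100% = 750 nM protein high control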
RORg counter: counter-screen for Rev-erb alpha modulators: RORgamma DNA binding; shares compounds with NR1D1 modulator; purified RORgamma protein-FITC-DNA binding, fluorescence polarization; IC50, µM; 910 compounds, 8% hits; AID 1259320;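 active means Compounds whose fitted half-maximal concentration for disrupting protein-DNA binding is below 10 micromolar; the record names Rev-erb in its text, so the target is in doubt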
* = called active by the depositor. Shown are actives, neighbours in structure and some others; about 2.7% of the full set was active somewhere.

Screening CCOC(=O)C1=C2SCC(=O)N2C(N)=C(C#N)C1 returned PG9 Ab binder -1.3, NR2E3 ag-1 -26.4, MC4R ag barr -1.0, NR1D1 modulator 2.6, NR2E3 ag-2 2.3 and MC4R antag cAMP -0.4.
`COc1ccc(C(=O)N/N=C/c2sc3ccccc3c2O)cc1` gave NR2E3 ag-1 -13.3, MC4R ag barr -2.3, NR2E3 ag-2 -12.4 and MC4R antag cAMP -0.9.
`COC(=O)c1cccc(Cn2ccc3ccc(-c4ccc5ccn(Cc6cccc(C(=O)OC)c6)c5c4)cc32)c1` gave NR1D1 modulator 51.1* and NR1D1 mod conf 0.7.
O=C(CC[C@H]1O[C@@H](n2ccc(=O)[nH]c2=O)[C@H](O)[C@@H]1O)NCc1ccco1 was read as PG9 Ab binder -0.1, NR2E3 ag-1 8.2 and NR1D1 modulator 3.3.
Screening c1ccc(Cn2ccc3ccc(-c4ccc5ccn(Cc6cccc(-c7ccsc7)c6)c5c4)cc32)cc1 returned NR1D1 modulator 30.7* and NR1D1 mod conf 16.5*.
CCOc1ccc(CCNC(=O)Cn2ncn3nc(-c4ccc(OC)cc4)cc3c2=O)cc1OCC was read as PG9 Ab binder 1.7, NR2E3 ag-1 -3.0, MC4R ag barr 0.2, NR1D1 modulator 22.6*, NR2E3 ag-2 0.9, MC4R antag cAMP 3.2 and NR1D1 mod conf -2.0.
For O=C(/C=C/c1cccc2ccccc12)NCCC1=CCCCC1 the results were PG9 Ab binder -0.9, NR2E3 ag-1 -55.5, MC4R ag barr 4.0, NR1D1 modulator 29.0*, NR2E3 ag-2 -2.8, MC4R antag cAMP 0.0, NR1D1 mod conf 38.2* and RORg counter >40.
`COc1ccc(-c2cc(NC=O)c3ncc(-c4cccc(OC)c4)n3c2)cc1` gave PG9 Ab binder 0.1, NR2E3 ag-1 -8.9, MC4R ag barr 3.2, NR1D1 modulator 0.2 and MC4R antag cAMP -5.8.
Cc1ccc(SCc2cc(=O)[nH]c(Nc3nc(C)c4cccc(C)c4n3)n2)cc1 was read as PG9 Ab binder -3.1, NR2E3 ag-1 -15.4, MC4R ag barr -1.4, NR1D1 modulator -15.8, NR2E3 ag-2 0.0 and MC4R antag cAMP 4.9.
For CCOc1ccc(/C(CC)=N/NC(=O)C2(C)CC2(Br)Br)cc1 (centres undefined) the results were PG9 Ab binder 0.0, NR2E3 ag-1 -3.2, MC4R ag barr -1.0, NR1D1 modulator 30.8*, NR2E3 ag-2 -3.5, MC4R antag cAMP 4.8, NR1D1 mod conf 45.6* and RORg counter >40.
Screening COc1ccc(/C(N)=N/OC(=O)c2cccc([N+](=O)[O-])c2C)cc1OC returned NR2E3 ag-1 -11.8, MC4R ag barr -1.9, NR2E3 ag-2 0.2 and MC4R antag cAMP 0.2.
`CCN(CC)c1ccc2cc(-c3nnc(-c4ccccc4)o3)c(=O)oc2c1` gave PG9 Ab binder -3.2, NR2E3 ag-1 -150.0, MC4R ag barr -2.4, NR1D1 modulator 18.2, NR2E3 ag-2 -2.6 and MC4R antag cAMP 0.3.
`CCOc1ccc(N(CC(=O)NCCC2=CCCCC2)S(=O)(=O)c2ccccc2)cc1` gave PG9 Ab binder -3.5, NR2E3 ag-1 -20.6, MC4R ag barr -1.3, NR1D1 modulator -2.2, NR2E3 ag-2 2.9 and MC4R antag cAMP 7.4.
CC(=O)c1cnc2cc(-c3ccc(Cl)cc3)nn2c1C was read as PG9 Ab binder 0.5, NR2E3 ag-1 -64.2, MC4R ag barr 0.6, NR1D1 modulator 28.0*, NR2E3 ag-2 1.5, MC4R antag cAMP 2.5 and NR1D1 mod conf 10.3.
Screening O=C(c1ccccc1)n1ccc2ccc(-c3ccc4ccn(Cc5ccccc5)c4c3)cc21 returned NR1D1 modulator 12.3.
Screening Cc1cc(C2(c3ccc(O)c(C)c3)C(=O)Nc3ccccc32)ccc1O returned PG9 Ab binder -1.0, NR2E3 ag-1 -11.4, MC4R ag barr 7.9, NR1D1 modulator 5.2, NR2E3 ag-2 -0.1 and MC4R antag cAMP 9.5.
O=C(NCCOc1ccccc1)c1ccc2c(c1)S(=O)(=O)c1cc(Cl)ccc1C2=O was read as PG9 Ab binder 0.1, NR2E3 ag-1 -11.3, MC4R ag barr -3.2, NR1D1 modulator 23.5*, MC4R antag cAMP -11.8 and NR1D1 mod conf 15.3.
Screening O=C(/C=C/c1ccc(OCCCF)cc1)Nc1ccnc(-c2ccncc2)n1 returned PG9 Ab binder -1.2, NR2E3 ag-1 -11.9, MC4R ag barr -1.0, NR1D1 modulator -2.5, NR2E3 ag-2 0.2 and MC4R antag cAMP -1.6.
CCCNC(=O)c1nn2c(C(F)(F)F)cc(-c3ccccc3)nc2c1Br was read as PG9 Ab binder -5.9, NR2E3 ag-1 -12.0, MC4R ag barr -0.5, NR1D1 modulator 28.3*, NR2E3 ag-2 3.6, MC4R antag cAMP 3.9 and NR1D1 mod conf 21.0*.
`COc1ccc2[nH]c3c(=O)n(Cc4ccc(C(=O)N5CCCCCC5)cc4)c(=S)[nH]c3c2c1` gave PG9 Ab binder 1.4, NR2E3 ag-1 -3.3, MC4R ag barr -1.5, NR1D1 modulator 40.8*, NR2E3 ag-2 -0.3, MC4R antag cAMP 4.8 and NR1D1 mod conf 28.7*.
`Cc1ccc(NC(=O)c2cc(-c3ccccc3)nn2-c2ccccc2)cc1` gave PG9 Ab binder -2.5, NR2E3 ag-1 -6.2, MC4R ag barr 0.4, NR1D1 modulator 0.7, NR2E3 ag-2 -0.1 and MC4R antag cAMP 18.6.
Screening O=C(c1ccccc1F)N1C(=O)c2cccc3cccc1c23 returned PG9 Ab binder 0.9, NR2E3 ag-1 -16.9, MC4R ag barr 0.6, NR1D1 modulator 24.8*, NR2E3 ag-2 -2.4, MC4R antag cAMP 12.4 and NR1D1 mod conf 10.1.
`Cc1cc(C)c(S(=O)(=O)N2CCC(C(N)=O)CC2)cc1C` gave PG9 Ab binder -1.9, NR2E3 ag-1 -7.1, MC4R ag barr 2.9, NR1D1 modulator -2.9, NR2E3 ag-2 2.7 and MC4R antag cAMP 12.5.
COc1cc2[nH]c(=S)nc(NCCc3ccc(C)cc3)c2cc1OC was read as PG9 Ab binder 7.7, NR2E3 ag-1 -11.2, MC4R ag barr 3.2, NR1D1 modulator 75.5*, MC4R antag cAMP -0.4, NR1D1 mod conf 52.3* and RORg counter 3.99*.
`COc1ccc(NC(C)=O)cc1S(=O)(=O)Nc1ccccc1C(=O)NCCc1ccccc1` gave PG9 Ab binder -3.1, NR2E3 ag-1 -75.8, MC4R ag barr -1.1, NR1D1 modulator 2.1, NR2E3 ag-2 -0.1 and MC4R antag cAMP 13.4.
